Assay results reported in ChEMBL document CHEMBL3259533, “A new convenient synthetic method and preliminary pharmacological characterization of triazinediones as prokineticin receptor antagonists” (Eur J Med Chem, 2014).
The source made the active and inactive calls. No cut-off for these calls is given here.

Assays:
[1] = system: Mus musculus; assay: Analgesic activity in C57Bl/6 mouse assessed as inhibition of Bv8-induced decrease in latencies to paw withdrawal administered as intraplantar route at 48 degC after 15 to 180 mins; type: functional, organism-based
Method in brief: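 Male C57Bl/6 mice (25–30 g), trained the preceding week. Antagonist in saline, 20 µl intraplantar, 5 min before Bv8 (63 fmol i.pl. in saline). Paw withdrawal latency from 48 °C water measured in triplicate at 15–180 min; %ΔNT = 100×(NTts−NTB)/NTB. Separate group of 5 mice per dose; EC50 with 95% confidence intervals from dose–response curves.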

[2] = system: Mus musculus; assay: Analgesic activity in C57Bl/6 mouse assessed as changes in basal thermal sensitivity up to 120 pmol administered as intraplantar route at 48 degC after 15 to 180 mins; type: functional, organism-based
Method in brief: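 Male C57Bl/6 mice (25–30 g), trained in paw-immersion test the preceding week. Compound in saline, 20 µl intraplantar, up to 120 pmol. Hind paw dipped in 48 °C water; withdrawal latency measured three times at 15–180 min post-dose versus baseline (mean of last three pre-dose readings). Result as % change from baseline; 5 mice per dose.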

Structure (SMILES) | EC50 [1] [pmol] | Activity [2]
COc1ccc(Cn2c(=O)nc(NCCNC(=N)N)n(Cc3ccc(F)cc3)c2=O)cc1 | 36 | inactive
COc1ccc(Cn2c(=O)nc(NCCNC(=N)N)n(Cc3ccc(Br)cc3)c2=O)cc1 | 4.3 | inactive
COc1ccc(Cn2c(NCCNC(=N)N)nc(=O)n(Cc3ccc(F)cc3)c2=O)cc1 | 0.31 | inactive
COc1ccc(Cn2c(NCCNC(=N)N)nc(=O)n(Cc3ccc(Br)cc3)c2=O)cc1 | 0.36 | inactive
COc1ccc(Cn2c(=O)nc(NCCNC(=N)N)n(Cc3ccc(Cl)cc3)c2=O)cc1 | 4.4 | inactive
COc1ccc(Cn2c(=O)nc(NCCNC(=N)N)n(Cc3ccc(Cl)c(Cl)c3)c2=O)cc1 | 4.5 | inactive
CCc1ccc(Cn2c(=O)nc(NCCNC(=N)N)n(Cc3ccc(OC)cc3)c2=O)cc1 | 5.8 | inactive
COc1ccc(Cn2c(NCCNC(=N)N)nc(=O)n(Cc3ccc(C(F)(F)F)cc3)c2=O)cc1 | 51 | inactive
Cc1ccc(Cn2c(=O)nc(NCCNC(=N)N)n(Cc3ccc(Cl)c(Cl)c3)c2=O)cc1 | 5.1 | inactive
COc1ccc(Cn2c(NCCNC(=N)N)nc(=O)n(Cc3ccc4c(c3)OCO4)c2=O)cc1 | 39 | inactive
COc1ccc(Cn2c(NCCNC(=N)N)nc(=O)n(Cc3ccc([N+](=O)[O-])cc3)c2=O)cc1 | 48 | inactive
Cc1ccc(Cn2c(NCCNC(=N)N)nc(=O)n(Cc3ccc(C(F)(F)F)cc3)c2=O)cc1 | 0.033 | inactive
COc1ccc(Cn2c(=O)nc(NCCNC(=N)N)n(Cc3ccc(C(F)(F)F)cc3)c2=O)cc1 | 48 | inactive
COc1ccc(Cn2c(=O)nc(NCCNC(=N)N)n(Cc3ccc(C)cc3)c2=O)cc1 | 4.5 | inactive
COc1ccc(Cn2c(NCCNC(=N)N)nc(=O)n(Cc3ccc(I)cc3)c2=O)cc1 | 51 | inactive
COc1ccc(Cn2c(NCCNC(=N)N)nc(=O)n(Cc3ccc(Cl)cc3)c2=O)cc1 | 4 | inactive
COc1ccc(Cn2c(=O)nc(NCCNC(=N)N)n(Cc3ccccc3)c2=O)cc1 | 63 | inactive
COc1ccc(Cn2c(NCCNC(=N)N)nc(=O)n(Cc3ccc(C)cc3)c2=O)cc1 | 4.4 | inactive
COc1ccc(Cn2c(NCCNC(=N)N)nc(=O)n(Cc3ccc(OC)cc3)c2=O)cc1 |  | inactive
COc1ccc(Cn2c(=O)nc(NCCNC(=N)N)n(Cc3ccc(I)cc3)c2=O)cc1 | 39 | inactive
